The source made the active and inactive calls. The calls are words filed in the database; no cut-off is given here.
Assays:
LCC6 = assay: Induction of apoptosis in human LCC6 cells by annexin V apoptosis assay; type: functional, cell-based
NCI-H460 [1] = assay: Cytotoxicity against human H460 cells after 48 hrs by MTT assay; type: functional, cell-based; conditions: NCI-H460, 48 h
[2] = Cytotoxicity against human LCC6 cells after 48 hrs by MTT assay; type: functional, cell-based; conditions: LCC-6, 48 h
Endothelial cell = assay: Induction of apoptosis in human endothelial cells by annexin V apoptosis assay; type: functional, cell-based
NCI-H460 [3] = assay: Induction of apoptosis in human H460 cells by annexin V apoptosis assay; type: functional, cell-based
[4] = Tmax in mouse at 38.2 umol/kg, ip; conditions: in vivo
[5] = Half life in mouse at 38.2 umol/kg, ip; conditions: in vivo
[6] = Plasma clearance in mouse at 38.2 umol/kg, ip
[7] = Cmax in mouse at 38.2 umol/kg, ip within 30 mins; conditions: in vivo
[8] = AUC (0 to 480 mins) in mouse at 38.2 umol/kg, ip; conditions: plasma
SK-MEL-28 [9] = assay: Antitumor activity against VEGF expressing human SK-MEL-28 cells xenografted in mouse assessed as loss of body weight at 5 to 10 mg/kg, ip after 24 days; type: functional, organism-based
How it was run: (§1)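 SK-MEL-28 V+ cells (engineered to overexpress VEGF) of over 95% viability were used to grow primary tumours in mice. These tumours were cut into 1 mm³ explants and implanted subcutaneously. Once tumours were palpable, mice were randomized and dosed intraperitoneally for 24 days: daily at 5 or 10 mg/kg, or every second day at 20 mg/kg. Tumours were measured by caliper every 2–5 days. Body weight and histology were assessed for toxicity.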

[10] = Inhibition of tumor growth in human SK-MEL-28V+ cells xenografted in mouse at 20 mg/kg, ip administered every altenative day for 24 days; type: functional; conditions: 576 h, route intraperitoneal; how it was run: as §1
[11] = Tmax in mouse at 36.8 umol/kg, ip; conditions: in vivo
[12] = Half life in mouse at 36.8 umol/kg, ip; conditions: in vivo
[13] = Plasma clearance in mouse at 36.8 umol/kg, ip
[14] = Cmax in mouse at 36.8 umol/kg, ip within 30 mins; conditions: in vivo
[15] = AUC (0 to 480 mins) in mouse at 36.8 umol/kg, ip; conditions: plasma
Mus musculus = assay: Toxicity in VEGF expressing human SK-MEL-28 cells xenografted in mouse assessed as effect on histological indications at 5 to 10 mg/kg, ip daily for 24 days; conditions: in vivo
SK-MEL-28 [16] = assay: Inhibition of tumor growth in VEGF expressing human SK-MEL-28 cells xenografted in mouse at 10 mg/kg, ip administered every altenative day for 24 days; type: functional; conditions: SK-MEL-28, ip, 576 h, route intraperitoneal

Compound | Activity (LCC6) | IC50 (NCI-H460 [1]) [nM] | IC50 [2] [nM] | Activity (Endothelial cell) | Activity (NCI-H460 [3]) | also measured
COc1ccc(-n2c3cssc-3c(NC(=O)c3cccs3)c2=O)c(OC)c1 | Active | 8 | 210 | Active | Active | –
COc1ccc(-n2c3cssc-3c(NC(=O)c3cc(O)c(C(C)C)c(O)c3)c2=O)c(OC)c1 | Active | 72 | 70 | Active | Active | Tmax [4]: 3 min; half-life [5]: 94 min; clearance [6]: 6.3 mL/min/kg; Cmax [7]: 106 µM; AUC(0-t) at 8 h [8]: 102 µM·h
CC(=O)Nc1c2sscc-2n(-c2ccc(C)cc2)c1=O | Active | 44 | 220 | Active | Active | –
O=C(Nc1c2sscc-2n(Cc2ccccc2)c1=O)c1cc(C(F)(F)F)cc(C(F)(F)F)c1 | Active | 706 | 1180 | Active | Active | –
CC(C)c1c(O)cc(C(=O)Nc2c3sscc-3n(Cc3ccccc3)c2=O)cc1O | Active | 170 | 250 | Active | Active | –
CCCCC(C)C(=O)Nc1c2sscc-2[nH]c1=O (stereo not drawn) | Active | 200 | 200 | Active | Active | –
COc1ccc(-n2c3cssc-3c(NC(=O)c3ccco3)c2=O)c(OC)c1 | Active | 50 | 28 | Active | Active | –
COc1ccc(-n2c3cssc-3c(NC(=O)C(F)(F)F)c2=O)c(OC)c1 | Active | 170 | 60 | Active | Active | –
COc1ccc(C(=O)Nc2c3sscc-3n(-c3ccc(OC)cc3OC)c2=O)c(OC)c1 | Active | 11 | 251 | Active | Active | –
COc1ccc(-n2c3cssc-3c(NC(C)=O)c2=O)c(OC)c1 | Active | 30 | 190 | Active | Active | –
COc1ccc(-n2c3cssc-3c(NC(=O)C(F)(F)F)c2=O)cc1 | Active | 190 | 220 | Active | Active | –
CC(=O)Nc1c2sscc-2n(Cc2ccccc2)c1=O | Active | 900 | – | Active | Active | –
COc1ccc(-n2c3cssc-3c(NC(=O)c3cc(C(F)(F)F)cc(C(F)(F)F)c3)c2=O)c(OC)c1 | Active | 130 | 160 | Active | Active | Activity (SK-MEL-28 [9]): Active; inhibition in vivo at 20 mg/kg [10]: 58%; Tmax [11]: 30 min; half-life [12]: 160 min; clearance [13]: 2.9 mL/min/kg; Cmax [14]: 57 µM; AUC(0-t) at 8 h [15]: 210 µM·h; Activity (Mus musculus): Active
COc1ccc(-n2c3cssc-3c(NC(C)=O)c2=O)cc1 | Active | 53 | 220 | Active | Active | –
COc1ccc(-n2c3cssc-3c(NC(=O)c3cc(F)cc(F)c3)c2=O)c(OC)c1 | Active | 11 | 349 | Active | Active | –
CC(=O)O[C@H]1C(=O)[C@@]2(C)[C@H]([C@H](OC(=O)c3ccccc3)[C@]3(O)C[C@H](OC(=O)[C@H](O)[C@@H](NC(=O)c4ccccc4)c4ccccc4)C(C)=C1C3(C)C)[C@]1(OC(C)=O)CO[C@@H]1C[C@@H]2O [PACLITAXEL] | – | – | – | – | – | inhibition in vivo at 10 mg/kg (SK-MEL-28 [16]): 37%
CC(C)c1ccc(-n2c3cssc-3c(NC(=O)c3cc(O)c(C(C)C)c(O)c3)c2=O)cc1 | Active | 150 | 40 | Active | Active | –
COc1ccc(-n2c3cssc-3c(NC(=O)c3ccc(C(F)(F)F)cc3)c2=O)c(OC)c1 | Active | 7 | 85 | Active | Active | –

Reference: ChEMBL document CHEMBL1148030, “Substituted 6-amino-4H-[1,2]dithiolo[4,3-b]pyrrol-5-ones: synthesis, structure-activity relationships, and cytotoxic activity on selected human cancer cell lines” (Bioorg Med Chem, 2007)
